# L929 necroptosis = L929 zVAD cell death inhibition; L929 zVAD necroptosis rescue, ATP luminescence, 24 h; with zVAD 60 µM; viability rescue, % at 10 µM; 220,000 tested, 0.38% active; AID 1377;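 active = activation, scaled between plate controls, above about 75%, limit read from the data; inactive = activation under that limit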;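 also: 0% = zVAD with DMSO and 100% = DMSO alone without zVAD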
# TNAP inh hiacc = TNAP (human) inhibition, high acceptor; P05186; purified TNAP, CDP-star luminescence, 1 M DEA; inhibition, % at 20 µM; 200,000 tested, 0.03% active; AID 1135;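 active = over 50% inhibition of tissue-nonspecific alkaline phosphatase at 20 µM in the single-dose screen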;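 also: plate controls were DMSO wells for no effect and EDTA-quenched wells as full inhibition for full effect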
# Target sequence (P05186 whole entry, looked up): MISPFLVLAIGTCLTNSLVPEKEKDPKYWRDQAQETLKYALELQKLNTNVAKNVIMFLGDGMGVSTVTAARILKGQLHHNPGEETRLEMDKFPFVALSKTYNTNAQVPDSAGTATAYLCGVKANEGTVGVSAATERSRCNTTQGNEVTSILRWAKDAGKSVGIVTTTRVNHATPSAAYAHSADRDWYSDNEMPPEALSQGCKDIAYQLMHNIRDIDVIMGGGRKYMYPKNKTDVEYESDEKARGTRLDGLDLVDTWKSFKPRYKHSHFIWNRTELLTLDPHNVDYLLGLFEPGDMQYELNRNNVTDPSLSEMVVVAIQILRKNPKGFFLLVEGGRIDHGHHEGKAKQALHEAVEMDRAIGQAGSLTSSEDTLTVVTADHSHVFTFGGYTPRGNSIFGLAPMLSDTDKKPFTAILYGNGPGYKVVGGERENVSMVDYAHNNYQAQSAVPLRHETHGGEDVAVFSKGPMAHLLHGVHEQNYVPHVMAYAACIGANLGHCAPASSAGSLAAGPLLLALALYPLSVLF
# SDO1 yeast rescue = restores growth of sdo1-depleted yeast | S. cerevisiae sdo1-depleted JHY4D growth rescue, OD600 30 h; stronger effect = higher value; pdr5 snq2 efflux-pump mutant strain | z-score at 10 µM | 140,000 tested, 0.21% active | AID 817;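 active = z-score above 3 at both the 24 hr and the 30 hr optical density reads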;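 also: z-score against mean and SD of all compound wells on the same plate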
# TNAP inh noacc = inhibitors of human TNAP without phosphate acceptor; P05186; purified TNAP, CDP-star luminescence, 30 min; inhibition, % at 20 µM; 200,000 tested, 0.26% active; AID 1012;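 active = tissue-nonspecific alkaline phosphatase inhibition above about 50% at 20 µM in the single-dose screen, limit read from the data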;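 also: 0% = DMSO negative control and 100% = EDTA positive control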
# TNAP act hi DEA = activators of human TNAP at high phosphate acceptor concentration | purified TNAP, CDP-star luminescence, 1 M DEA, 30 min; stronger effect = higher value; 0 = EDTA background, 1 = DMSO-only activity | AID 1136 | activation factor at 20 µM | 200,000 tested, under 10 active;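 active = activation factor at least 2 at 20 µM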
#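 Test system – human TNAP · Doses – 20 µM single point · Incubation – 30 min, room temperature · Signal – luminescent substrate turnover signal · Read-out basis – activation factor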
# TNF necrop inh = TNF-alpha cell death inhibition in Jurkat FADD-/- cells | 220,000 tested, 0.068% active | AID 463075 | Jurkat FADD-/- TNF necroptosis rescue, ATP luminescence, 24 h; 0 = TNF only, 100 = no-TNF cells | activation (protection from cell death), % at 10 µM;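 active = activation, meaning protection from cell death, of at least 50% relative to plate controls; inactive = activation below 50%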;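 also: necroptosis triggered by 40 ng/mL TNF-alpha added together with compound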
# Active calls of the source: *; i = inactive; nt = no result given. This is a sample that favours compounds with a hit; in the whole collection about 0.81% have one here.
SMILES,L929 necroptosis,TNAP inh hiacc,SDO1 yeast rescue,TNAP inh noacc,TNAP act hi DEA,TNF necrop inh
Cc1ccc(C(=O)Nc2cccc(C(F)(F)F)c2)cc1NC(=O)c1cnnc2ccccc12,72,nt,nt,nt,nt,1
CC(=O)N(C)c1ccc(NC(=S)Nc2ccccc2)cc1,0,-2,-0.23,-10,1,-1
N#CCCn1cc(/C=N/NC(N)=S)c(-c2ccccc2)n1,2,0,nt,56*,1,-3
O=[N+]([O-])c1ccccc1NC(=S)N/N=C/c1ccc(O)c(O)c1,46,20,nt,85*,0.8,-5
Cc1ccccc1C(=O)OC1OC(=O)C(Cl)=C1N1CCOCC1 (stereo unspecified),0,-4,0.68,6,1,2
Cc1cc(C)nc(Nc2nc3ccccc3[nH]2)n1,0,-2,1.1,-110,1,-1
NS(=O)(=O)c1cccc(NC(=S)NC(=O)c2cccc([N+](=O)[O-])c2)c1,0,7,nt,70*,0.9,-1
NC(=O)CC(NC(=O)c1ccccc1)c1ccc(NC2CCCC2)c([N+](=O)[O-])c1 (stereo unspecified),0,nt,nt,nt,nt,0
Cc1c(NC(=O)CSc2n[nH]c(-c3ccccc3)n2)c(=O)n(-c2ccccc2)n1C,0,3,0.46,53*,1,0
COc1ccc(Cc2nnc(N=Nc3c(O)[nH]c4ccc(Br)cc34)[nH]c2=O)cc1,7,41,nt,53*,0.6,0
O=C(CCCSc1nc2sc3c(c2c(=O)[nH]1)CCC3)NCCO,0,-9,0.84,-17,1.1,-5
COc1ccc(C2CC(=O)n3nc(C45CC6CC(CC(C6)C4)C5)nc3S2)cc1OC (stereo unspecified),1,1,1.6,88*,1,-1
O=C1CC(C(=O)Nc2ccccc2)S/C(=N\NC(=O)c2ccccc2Cl)N1 (stereo unspecified),0,1,nt,-30,1,1
CC(=O)C1=C(c2cccc([N+](=O)[O-])c2)N(C(C)=O)n2c(C)nnc2S1,0,1,nt,63*,1,-5
O=C(CSc1nnc(-c2ccc(Br)cc2)o1)N1CCN(C(=O)c2ccco2)CC1,6,-5,-0.28,-13,1,0
c1nc(NCCN2CCOCC2)c2c3c(sc2n1)CCCCC3,0,-5,-0.33,-3,1,3
CCn1c(SCC(=O)c2ccc(O)c(O)c2)nnc1-c1ccc(C)cc1,1,6,0.44,53*,0.9,-7
COC(=O)c1cc(=O)n(CCc2ccc(OC)c(OC)c2)c(=Nc2ccc(F)c(Cl)c2)s1,-1,-2,-1.1,-4,1,-5
CCC(=O)n1nc(-c2cccnc2)nc1NCc1cccs1,73,4,nt,69*,1,1
Cc1ccc(-n2ncc3c2ncn2c(-c4ccncc4)nnc32)cc1,nt,-2,nt,54*,1,nt
COc1ccc(NC(C)c2ccccc2)cc1 (stereo unspecified),39,1,nt,-8,1,52*
Cc1ccc(S(=O)(=O)N2CCC(NC(=O)c3cccc(C)c3)CC2)cc1,2,-6,nt,-14,1.1,-1
C=CCn1c(CCCNC(=O)c2ccccc2OC)nc2ccccc21,1,-2,nt,-12,1,2
CC1(C)CC(=O)c2c(-c3cccnc3)n[nH]c2C1,1,-6,0.64,72*,1.1,1
C=C(C)CSc1nnc2n(Cc3ccccc3)c(=O)c3c4c(sc3n12)CCC4,2,-4,-0.56,-9,1,51*
SMILES,L929 necroptosis,TNAP inh hiacc,SDO1 yeast rescue,TNAP inh noacc,TNAP act hi DEA,TNF necrop inh
CNC[C@H](O)c1ccc(O)c(O)c1,2,9,0.32,78*,0.9,0
O=C(O)c1cc(-c2ccco2)[nH]n1,0,5,0.59,51*,0.9,-2
Cc1ccc(NS(=O)(=O)c2cc([N+](=O)[O-])ccc2NNC(=S)Nc2cccc(Cl)c2)c(C)c1,1,58*,2.3,40,0.4,-2
CCN1/C(=C/C(C)=C/c2sc3ccccc3[n+]2CC)Sc2ccccc21,11,44,nt,59*,0.6,-15
O=C(Cn1cncn1)N/N=C/c1ccccc1O,2,nt,nt,nt,nt,4
O=C(NNc1c(Cl)cccc1Cl)C1CCC1,6,nt,nt,nt,nt,75*
Cc1ccc(/C=C/C(=O)N(Cc2cccs2)C2CCS(=O)(=O)C2)cc1 (stereo unspecified),1,nt,nt,nt,nt,0
Cc1nc2ncnn2c(C)c1CCC(=O)NC(C)c1ccc2c(c1)OCCO2 (stereo unspecified),1,-4,1.1,-1,1,-2
COc1ccccc1C(=O)Nc1ccc2c(c1)nc1n2CCSC1,2,2,0.44,68*,1,0
Cc1nc2c3cnn(-c4ccc(C)c(C)c4)c3ncn2n1,0,2,1.3,81*,1,-4
O=C(Nc1cccc2ccccc12)N1N=CCC1c1ccccc1 (stereo unspecified),0,nt,nt,nt,nt,64*
CCn1c(SCC(=O)Nc2sc3c(c2C#N)CCCC3)nnc1-c1ccncc1,0,77*,0.79,58*,0.2,6
CCn1cc(/C=N/NC(=O)c2ccc(C#N)cc2F)c2ccccc21,0,-12,0.9,-15,1.1,2
CC(=O)Nc1ccc2c(c1)n(C)c(=O)n2C,0,-2,0.97,-12,1,0
C/C(N)=C(/C#N)C(=O)CSc1n[nH]c(-c2ccccc2Br)n1,3,2,-1,92*,1,0
CCN(CC)CCC(c1ccc2c(c1)OCO2)c1c(O)cc(OC)cc1OC (stereo unspecified),0,nt,nt,nt,nt,2
Cc1nc(N=Nc2ccc(O)cc2)n[nH]1,-2,nt,nt,nt,nt,-11
COc1ccc(-c2cc(C(=O)NCC(C)C)no2)cc1,-1,-3,-0.46,-8,1,1
CCn1c(O)c(N=N)c2ccccc21,7,-6,nt,-6,1.1,-2
Cc1ccc(Cn2cnc3sc4c(c3c2=O)CCC4)c(C)c1,0,-4,-1.5,-7,1,92*
O=C(O)c1[nH]nc2c1COc1ccccc1-2,0,0,0.13,91*,1,-1
O=C1N=c2ccccc2=C1c1sc(NS(=O)(=O)c2ccccc2)nc1O,15,2,nt,13,1,0
Cc1ccc(C(=O)Nc2ccc3c(c2)nc2n3CCSC2)cc1,2,-6,-1.2,26,1.1,-1
O=C(c1ccccc1)c1cn[nH]c1-c1ccccc1O,0,1,0.11,78*,1,-3
Cc1ccc(S(=O)(=O)N2CCCCC2)cc1NC(=O)COC(=O)c1c(F)cccc1F,0,-4,nt,0,1,-3
O=C1Nc2ccccc2/C1=N/N=C/c1cccc(O)c1,1,nt,nt,nt,nt,-13
CCCN1C=CC(=C/C=C(\C#N)C(=O)OCC)C=C1,89*,30,0.52,26,0.7,3
